In ChEMBL document CHEMBL4257564, “Rational Design, Synthesis, and Pharmacological Characterization of Novel Ghrelin Receptor Inverse Agonists as Potential Treatment against Obesity-Related Metabolic Diseases” (J Med Chem, 2018):
pEC50, pIC50: −log10 of the molar value.

Legend:
[1] = biological target: T1, Growth hormone secretagogue receptor type 1 (Homo sapiens, UniProt Q92847); experiment: Antagonist activity at recombinant human GHSR1a expressed in HEK293 cells assessed as inhibition of ghrelin-induced intracellular calcium release incubated for 20 secs and measured after 2 mins by FLIPR assay; type: functional, cell-based
Method in brief: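 HEK293/GHSR1a cells were dye-loaded for 30-60 min. Compounds and 10 nM ghrelin were added at t = 20 s, with a 15 min compound preincubation described. Calcium response was read for 2 min. IC50 was taken from dose-response fits of the reduction in ghrelin response; mean of at least two independent runs done in triplicate.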

[2] = biological target: T1, Growth hormone secretagogue receptor type 1; experiment: Inverse agonist at recombinant human GHSR1a expressed in HEK293 cells assessed as decrease in IP1 accumulation after 1 hr by IP1-d2-based HTRF assay; type: functional, cell-based; conditions: for pEC50: read-out: EC50; for EC50: hek293
Method in brief: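 HEK293 cells stably expressing human GHSR1a were seeded on Matrigel in complete DMEM for 18–22 h at 37 °C, 5% CO2. Compound in stimulation buffer was applied for 1 h at 37 °C. IP1-d2 and Tb-cryptate were then added for 1 h at room temperature, with HTRF read at 620/665 nm. Mean of at least two independent runs in triplicate.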

[3] = Clearance in mouse liver microsomes at 0.625 uM preincubated for 5 mins followed by NADPH addition and measured after 60 mins by LC-MS/MS analysis; type: ADME, microsome; conditions: read-out: CLH
Method in brief: (§1)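 Liver microsomes (0.625 mg/mL protein) in 50 mM potassium phosphate pH 7.4 with 0.625 µM test item, prewarmed 5 min at 37 °C. Reaction started with NADPH (5 mM solution). Samples taken at 0, 5, 15, 30 and 60 min into cold MeCN with internal standard, analysed by LC-MS/MS. Intrinsic clearance derived by the half-life approach.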

[4] = Clearance in human liver microsomes at 0.625 uM preincubated for 5 mins followed by NADPH addition and measured after 60 mins by LC-MS/MS analysis; type: ADME, microsome; conditions: read-out: CLH; method in brief: as §1
[5] = biological target: T1, Growth hormone secretagogue receptor type 1; experiment: Agonist activity at recombinant human GHSR1a expressed in HEK293 cells assessed as induction of intracellular calcium release after 15 mins by FLIPR assay; type: functional, cell-based; conditions: read-out: EC50
Method in brief: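 HEK293 cells stably expressing human GHSR1a, seeded 24 h before the run, then loaded with calcium dye for 30-60 min at room temperature or 37 °C. DMSO-dissolved compounds were added and intracellular calcium release was monitored by FLIPR fluorescence.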

[6] = Clearance in rat liver microsomes at 0.625 uM preincubated for 5 mins followed by NADPH addition and measured after 60 mins by LC-MS/MS analysis; type: ADME, microsome; conditions: read-out: CLH; method in brief: as §1
[7] = Clearance in dog liver microsomes at 0.625 uM preincubated for 5 mins followed by NADPH addition and measured after 60 mins by LC-MS/MS analysis; type: ADME, Canis lupus familiaris, microsome; conditions: read-out: CLH; method in brief: as §1

T1 sequence (Q92847 whole entry): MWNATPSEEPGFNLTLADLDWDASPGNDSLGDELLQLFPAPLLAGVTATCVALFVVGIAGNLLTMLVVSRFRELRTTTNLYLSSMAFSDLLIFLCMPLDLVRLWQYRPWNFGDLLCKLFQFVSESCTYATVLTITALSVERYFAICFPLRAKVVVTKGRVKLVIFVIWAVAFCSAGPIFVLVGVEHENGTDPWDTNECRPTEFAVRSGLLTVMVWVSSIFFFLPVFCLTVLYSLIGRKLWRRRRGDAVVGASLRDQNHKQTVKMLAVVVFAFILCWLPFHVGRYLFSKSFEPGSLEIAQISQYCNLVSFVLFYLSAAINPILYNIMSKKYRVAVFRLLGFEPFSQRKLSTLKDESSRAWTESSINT

SMILES	pIC50 [1]	pEC50 [2]	microsomal CLint at 0.625 µM [3] [µL/min/mg]	microsomal CLint at 0.625 µM [4] [µL/min/mg]	EC50 [2]	pEC50 [5]	microsomal CLint at 0.625 µM [6] [µL/min/mg]	microsomal CLint at 0.625 µM [7] [µL/min/mg]
C[C@H](NC(=O)N(C)C1CCN(C2CCc3cc(-c4ncccn4)ccc32)CC1)c1ccc(C#CC2CC2)c(Cl)c1Cl (some centres not stated)	6.10	6.20						
COc1ccc([C@H](C)NC(=O)N(C)C2CCN(C3CCc4cc(-n5nccn5)ccc43)CC2)c(Cl)c1Cl (some centres not stated)	6.62	7.15	244	79.8				
Cc1cc(-c2ccc3c(c2)CCC3N2CCC(N(C)C(=O)N[C@@H](C)c3ccc(C(=O)O)c(Cl)c3Cl)CC2)ncn1 (some centres not stated)	< 4.52				Not Active			
Cc1cn2cc(C(C)NC(=O)N(C)C3CCN(C)CC3)nc2s1 (configuration not stated)	< 4.52				Not Active	< 4.52		
Cc1cc(-c2ccc3c(c2)CCC3N2CCC(N(C)C(=O)N[C@@H](C)c3ccc(C#CC4CC4)c(Cl)c3Cl)C(C)(C)C2)ncn1 (some centres not stated)	6.28	6.44						
Cc1ccc2c(c1)CCC2N1CCC(N(C)C(=O)N[C@@H](C)c2ccc(O)c(Cl)c2Cl)CC1 (some centres not stated)	5.93	6.72						
Cc1cc(-c2ccc3c(c2)CCC3N2CCC(N(C)C(=O)N[C@@H](C)c3ccc(C#CC4CC4)c(Cl)c3Cl)C2)ncn1 (some centres not stated)	6.83				Not Active			
COc1ccc([C@H](C)NC(=O)N(C)C2CCN(C3CCc4cc(Cl)ccc43)CC2)c(Cl)c1Cl (some centres not stated)	6.50	7.39	388	241			271	
Cc1cc(-c2ccc3c(c2)CCC3N2CCC(N(C)C(=O)N[C@H](c3ccc(-c4cnccn4)c(Cl)c3Cl)C(F)(F)F)CC2)ncn1 (some centres not stated)	5.09	5.66						
Cc1ccc2c(c1)CCC2N1CCC(N(C)C(=O)N[C@@H](C)c2ccc(C#C[Si](C)(C)C)c(Cl)c2Cl)CC1 (some centres not stated)	5.70				Not Active			
Cc1cc(-c2ccc3c(c2)CCC3N2CCC(N(C)C(=O)N[C@@H](CC3CC3)c3ccc(-c4cnccn4)c(Cl)c3Cl)CC2)ncn1 (some centres not stated)	5.34	6.32						
Cc1cc(-c2ccc3c(c2)CCC3N2CCC(N(C)C(=O)N[C@@H](CC3CC3)c3cccc(Cl)c3Cl)CC2)ncn1 (some centres not stated)	5.27	6.01						
COc1ccc([C@H](C)NC(=O)N(C)C2CCN(C3CCc4cc(O)ccc43)CC2)c(Cl)c1Cl (some centres not stated)	5.89		117	87.1	Not Active			
Cc1cc(-c2ccc3c(c2)CCC3N2CCC(N(C)C(=O)NCc3ccc(C#CC4CC4)c(Cl)c3Cl)CC2)ncn1 (configuration not stated)	5.95				Not Active			
COc1ccc([C@H](CC2CC2)NC(=O)N(C)C2CCN(C3CCc4cc(-c5cc(C)ncn5)ccc43)CC2)c(Cl)c1Cl (some centres not stated)	5.74	6.36						
COC(=O)c1ccc([C@H](C)NC(=O)N(C)C2CCN(C3CCc4cc(-c5cc(C)ncn5)ccc43)CC2)c(Cl)c1Cl (some centres not stated)	6.52	7.02						
C#Cc1ccc([C@H](C)NC(=O)N(C)C2CCN(C3CCc4cc(C)ccc43)CC2)c(Cl)c1Cl (some centres not stated)	6.97				Not Active			
Cc1cc(-c2ccc3c(c2)CCC3N2CCC(N(C)C(=O)NCc3cccc(Cl)c3Cl)CC2)ncn1 (configuration not stated)	5.57				Not Active			
Cc1ccc2c(c1)CCC2N1CCC(N(C)C(=O)N[C@@H](C)c2ccc(C#CC3CC3)c(Cl)c2Cl)CC1 (some centres not stated)	6.55	6.93						

SMILES	pIC50 [1]	pEC50 [2]	microsomal CLint at 0.625 µM [3] [µL/min/mg]	microsomal CLint at 0.625 µM [4] [µL/min/mg]	EC50 [2]	pEC50 [5]	microsomal CLint at 0.625 µM [6] [µL/min/mg]	microsomal CLint at 0.625 µM [7] [µL/min/mg]
CC[C@H](NC(=O)N(C)C1CCN(C2CCc3cc(-c4cc(C)ncn4)ccc32)CC1)c1ccc(C#CC2CC2)c(Cl)c1Cl (some centres not stated)	6.72	6.51						
CCN(C(=O)N[C@@H](C)c1ccc(C#CC2CC2)c(Cl)c1Cl)C1CCN(C2CCc3cc(-c4cc(C)ncn4)ccc32)CC1 (some centres not stated)	5.53	6.03						
Cc1cc(-c2ccc3c(c2)CC[C@H]3N2CC3(CCN(C(=O)N[C@@H](C)c4ccc(-c5cnccn5)c(Cl)c4Cl)CC3)C2)ncn1	5.92	6.32				< 4.52		
Cc1cc(-c2ccc3c(c2)CC[C@H]3N2CC3(CCN(C(=O)N[C@@H](C)c4cccc(Cl)c4Cl)CC3)C2)ncn1	5.40				Not Active	< 4.52		
Cc1ccc2c(c1)CCC2N1CCC(N(C)C(=O)N[C@@H](C)c2ccc(C3CC3)c(Cl)c2Cl)CC1 (some centres not stated)	5.63				Not Active			
COc1ccc([C@H](C)NC(=O)N(C)C2CCN(C3CCc4cc(-c5cc(C)ncn5)ccc43)CC2)c(Cl)c1Cl (some centres not stated)	6.77	7.17	122	94.2			69.5	241
Cc1cc(-c2ccc3c(c2)CC[C@@H]3N2CCC(N(C)C(=O)N[C@@H](C)c3ccc(C#CC4CC4)c(Cl)c3Cl)CC2)ncn1	5.89	5.89						
C[C@H](NC(=O)N(C)C1CCN(C2CCc3cc(-c4cncnc4)ccc32)CC1)c1ccc(C#CC2CC2)c(Cl)c1Cl (some centres not stated)	7.07	7.07						
Cc1cc(-c2ccc3c(c2)CCC3N2CCC(N(C)C(=O)N[C@@H](C)c3ccc(-c4cnccn4)c(Cl)c3Cl)CC2)ncn1 (some centres not stated)	6.43	6.71				< 4.52		
Cc1cn2cc(CNC(=O)N(C)C3CCN(C)CC3)nc2s1	< 4.52				Not Active	< 4.52		
Cc1cc(-c2ccc3c(c2)CCC3N2CCC(N(C)C(=O)N[C@@H](C)c3ccc(N)c(Cl)c3Cl)CC2)ncn1 (some centres not stated)	6.24	6.92						
Cc1cc(-c2ccc3c(c2)CCC3N2CCC(N(C)C(=O)NC(C)c3cccc(Cl)c3Cl)CC2)ncn1 (configuration not stated)	5.63				Not Active	< 4.52		
COc1ccc2c(c1)CCC2N1CCC(N(C)C(=O)N[C@@H](C)c2ccc(OC)c(Cl)c2Cl)CC1 (some centres not stated)	6.92	7.07						
Cc1cc(-c2ccc3c(c2)CCC3N2CCC(N(C)C(=O)N[C@@H](C)c3ccc(C4CC4)c(Cl)c3Cl)CC2)ncn1 (some centres not stated)	5.54	6.53						
COc1ccc([C@H](C)NC(=O)N(C)C2CCN(C3CCc4cc(N)ccc43)CC2)c(Cl)c1Cl (some centres not stated)	5.82		70.4	47.1	Not Active			
C[C@H](NC(=O)N(C)C1CCN(C2CCc3ccccc32)CC1)c1ccc(C#CC2CC2)c(Cl)c1Cl (some centres not stated)	6.04				Not Active			
Cc1cc(-c2ccc3c(c2)CCC3N2CCC(N(C)C(=O)N[C@@H](C)c3ccc(C#CC4CC4)c(Cl)c3Cl)CC2)ncn1 (some centres not stated)	7.10	7.29	42.6	53.9			19.2	62.3
C#Cc1ccc([C@H](C)NC(=O)N(C)C2CCN(C3CCc4cc(-c5cc(C)ncn5)ccc43)CC2)c(Cl)c1Cl (some centres not stated)	6.81	7.97	157	165			65.6	137
COc1ccc([C@H](C)NC(=O)N(C)C2CCN(C3CCc4cc(C)ccc43)CC2)c(Cl)c1Cl (some centres not stated)	6.48	7.14	217	80.3			143	168
